Assay outcomes from PubChem BioAssay.
Shown are actives, neighbours in structure and some others; about 27% of the full set was active somewhere.
Cav3 T inh: inhibitors of human Cav3.2 T-type calcium channel | O95180 | Cav3.2-expressing cells, Fluo-4 calcium fluorescence FDSS; stronger effect = lower value | B-score at 10 µM | actives 4% (n = 100,000) | AID 449739;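 active = single-dose well whose peak fluorescence ratio is a statistical outlier from its plate by either plate-standardised score or position-corrected B-score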
CYP2C9 act: activators of human CYP2C9; P11712; recombinant CYP2C9, luciferin-H conversion, luminescence; stronger effect = higher value; factor 1 = untreated enzyme, 0 = blocked; activation factor at 5 µM; actives 1.4% (n = 96,000); AID 1024;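 active = activation factor of 2 or more for CYP2C9 at a 5 µM dose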;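 also: 0 = sulfaphenazole-blocked wells and 1 = vehicle-only wells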
CYP2C19 inhib: human CYP2C19 inhibition | actives 21% (n = 96,000) | CYP2C19 Supersomes, luciferin-H EGE luminescence, 30 min | inhibition, % at 5 µM | P33261;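 active = CYP2C19 inhibition above a set limit at 5 µM in the primary screen, cut at about 50% in these data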;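 also: plate controls were negative control wells for no effect and 2.5 mM tranylcypromine positive control for full effect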
Target sequence (P33261 whole entry, looked up): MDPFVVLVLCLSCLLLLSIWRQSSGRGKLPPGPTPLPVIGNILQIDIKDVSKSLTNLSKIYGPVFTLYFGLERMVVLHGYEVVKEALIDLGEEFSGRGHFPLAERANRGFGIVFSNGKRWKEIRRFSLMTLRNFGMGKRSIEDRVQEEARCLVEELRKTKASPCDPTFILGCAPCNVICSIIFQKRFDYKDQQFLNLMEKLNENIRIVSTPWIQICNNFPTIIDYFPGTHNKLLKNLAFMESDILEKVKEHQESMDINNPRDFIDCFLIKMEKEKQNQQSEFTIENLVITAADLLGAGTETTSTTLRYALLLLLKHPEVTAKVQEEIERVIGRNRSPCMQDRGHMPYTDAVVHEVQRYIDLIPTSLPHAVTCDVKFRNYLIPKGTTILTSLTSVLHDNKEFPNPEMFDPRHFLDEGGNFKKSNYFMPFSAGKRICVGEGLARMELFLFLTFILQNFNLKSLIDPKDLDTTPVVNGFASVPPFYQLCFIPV
CYP2C9 inhib: blocks human cytochrome P450 2C9; actives 20% (n = 96,000); P11712; CYP2C9 Supersomes, luciferin-H conversion, luminescence; inhibition, % at 5 µM;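 active = blocking of liver enzyme CYP2C9 beyond about 50% at 5 µM, limit read from the data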
CYP2C19 activ: cytochrome P450 2C19 (human) activation; recombinant CYP2C19, luciferin-H EGE luminescence; stronger effect = higher value; 0 = fully inhibited enzyme, 1 = untreated enzyme; 96,000 tested, under 10 active; AID 1025; activation factor at 5 µM;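 active = activation factor of at least 2 at 5 µM in the primary screen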;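 also: 0 = wells with 2.5 mM tranylcypromine and 1 = vehicle-only wells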
HIV Rev-RRE inh: inhibitors of HIV-1 Rev-RRE RNA interaction. P05866. inhibition, % at 8 µM. actives 0.79% (n = 97,000). Rev peptide-RRE RNA binding, FRET. AID 704;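 active = inhibition above the screen-wide mean plus 3 SD, cut at about 35% in these data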;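 also: 0% = median DMSO wells and 100% = median Neomycin B control wells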
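assay system = Cy5-tagged RRE RNA duplex with fluorescein-tagged Rev peptide | incubation = 5 + 15 min at 25 °C | also added = labelled Rev peptide | measure = % inhibition of FRET ratio versus controls | benchmarks = DMSO wells as 0% and neomycin B wells as 100% inhibition | measured by = FRET fluorescence readout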
* marks the source's active call; other numbers are inactive results; nt = no result shown.

SMILES	Cav3 T inh	CYP2C9 act	CYP2C19 inhib	CYP2C9 inhib	CYP2C19 activ	HIV Rev-RRE inh
C=CCn1c(N)c(C(=O)OC(C)CC)c2nc3ccccc3nc21 (configuration not stated)	-1.56	0.2	56.1*	82.8*	0.4	8.6
Cc1cc(C)c(C#N)c(N2CCN(Cc3ccc4c(c3)OCO4)CC2)n1	0.538	0.5	41.1	46.8	0.6	21.5
Cc1ccc(Nc2nc(-c3c(C)nc4ncccn34)cs2)cc1	-0.698	2*	19.3	-102.9	0.8	1.3
O=C(O)CCc1ccc(-c2ccccc2)n1CC1CCCO1 (configuration not stated)	1.31	1	64.2*	2.7	0.4	3.8
CCN(C(=O)COc1ncnc2scc(-c3ccc(F)cc3)c12)C1CCS(=O)(=O)C1 (configuration not stated)	0.142	1	20.7	2.0	0.8	0.1
O=c1[nH]c(NCCO)nc2c1C1(CCCC1)Cc1ccccc1-2	-4.13*	0.7	7.0	25.5	0.9	4.8
COc1ccccc1C(=O)OCCN1CCOCC1	0.095	0.9	-2.3	10.3	1	3.5
Cc1oc(-c2ccccc2)nc1CC(=O)O	0.1	1.1	-13.8	-11.2	1.1	6.9
COc1ccc(N2CCN(C(=O)CN(c3cccc(Br)c3)S(C)(=O)=O)CC2)cc1	-0.358	1.3	5.1	-29.1	0.9	2.8
CCN(CC)S(=O)(=O)c1cc([N+](=O)[O-])ccc1NNC(=O)Nc1ccc(F)cc1	-1.82	0.9	6.0	12.6	0.9	10.1
Cc1ccc2cccc(OCC(=O)NCc3ccco3)c2n1	0.0491	1.2	48.1	-22.1	0.5	nt
COc1ccc(Cc2nnc(NC(=O)c3ccco3)s2)cc1	1.4	0.3	36.7	65.0*	0.6	-1.4
O=C(CCCOc1ccccc1)Nc1ccc(Br)cc1	-0.181	nt	nt	nt	nt	-0.4
COn1c(-c2ccccc2)nc2ccc(Cl)cc21	nt	0.9	22.9	14.9	0.8	5.2
Cn1c(SCC(=O)NC(C)(C)C)nnc1-c1cccc(NC(=O)c2ccccc2F)c1	-0.159	1	5.4	2.2	0.9	9.5
CCC1=C(OC(=O)N(CC)CC)N2C(=O)OC(=NCC3CC3)[C@]2(C)[C@H]2C1=CC[C@H]1C(=O)N(CC)C(=O)[C@H]12	-0.754	nt	nt	nt	nt	nt
COc1cccc(CNC(=O)CN(c2cc(C)cc(C)c2)S(=O)(=O)c2c(C)noc2C)c1	-1.93	0.4	54.8*	58.4*	0.5	2.1
O=C(N/N=C/c1ccc(-c2cccc(C(F)(F)F)c2)o1)c1ccccc1Br	-1.39	1.2	-12.6	-19.7	1.1	59.5*
CCOC(=O)C1CCN(Cc2cnc(Oc3ccc(OC)cc3)s2)CC1	0.576	0.9	7.5	11.7	0.9	7.7
CC(C)(C)NS(=O)(=O)c1cnc(Cl)c(Cl)c1	0.263	1	90.2*	-0.6	0.1	4.7
O=C(O)Cn1cccc1C(=O)c1ccccc1	0.281	nt	nt	nt	nt	2.5
CC(C)NC(=O)CSc1nc2ccccc2c(=O)n1CCCOC(C)C	-0.761	0.5	17.8	53.7*	0.8	0.4
CCCC1CCc2c(c3ccccc3[nH]c2=O)O1 (configuration not stated)	0.00276	0.8	41.5	24.9	0.6	-2.1
Cn1c(Cc2ccccc2)nnc1SCC(=O)c1cccs1	-0.78	0.6	95.2*	44.4	0	4.8
CC(C)OP(=O)(c1ccc(N(C)C)cc1)C(O)c1ccncc1 (configuration not stated)	0.0248	0.7	9.2	27.4	0.9	7.5
COc1ccc(-n2nc(C(=O)Nc3ccc4c(c3)OCO4)c3ccccc3c2=O)cc1	nt	0.2	14.3	78.6*	0.9	nt
c1ccc(Cn2nnnc2C(c2ccccn2)N2CCN(c3ccccc3)CC2)cc1 (configuration not stated)	-1.16	0.5	61.3*	45.9	0.4	-1.4
Cc1ccc(Cn2c(C(C)Nc3nc(-c4ccc(F)cc4)cs3)nc3cc(C(F)(F)F)ccc32)cc1 (configuration not stated)	0.403	nt	nt	nt	nt	nt
